Published values pooled from the literature.
Target: Activin receptor type-1B (ACVR1B, Homo sapiens, UniProt P36896)
Sequence (P36896 24-505, as in one of the studies): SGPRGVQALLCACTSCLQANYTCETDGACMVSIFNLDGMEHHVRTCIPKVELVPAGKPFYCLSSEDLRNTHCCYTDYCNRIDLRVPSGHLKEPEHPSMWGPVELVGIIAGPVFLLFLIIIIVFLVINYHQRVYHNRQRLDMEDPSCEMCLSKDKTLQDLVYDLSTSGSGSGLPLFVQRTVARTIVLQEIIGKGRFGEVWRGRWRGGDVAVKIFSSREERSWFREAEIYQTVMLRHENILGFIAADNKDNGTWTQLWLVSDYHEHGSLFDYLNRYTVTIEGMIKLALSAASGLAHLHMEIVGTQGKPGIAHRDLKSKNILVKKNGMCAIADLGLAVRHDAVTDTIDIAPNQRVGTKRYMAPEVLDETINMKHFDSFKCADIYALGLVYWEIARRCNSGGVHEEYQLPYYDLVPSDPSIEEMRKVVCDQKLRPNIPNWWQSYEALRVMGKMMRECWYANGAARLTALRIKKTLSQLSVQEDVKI

C[C@@H](c1ccc(-n2cnc3c(N)ncnc32)cc1)N1CCc2nn(C)c(Cc3ccccc3)c2C1=O  remaining binding (binding, competition with immobilised ligand; 0.1 µM): 93%
CC(=O)C1=C(C)N(c2cccc(C(F)(F)F)c2)C(=O)N[C@@H]1c1ccc(C#N)nc1  remaining binding (cell-free assay, competition with immobilised ligand; 1 µM): 100%
F[C@@H]1CCN(c2nccc(-c3cnn4ncccc34)n2)C1  remaining binding (binding; 1 µM): 100%
Cc1cnc(Nc2ccc(C(=O)N3CCC(N4CCCC4)CC3)cc2)nc1-c1cc2ccccc2s1  remaining binding (binding, competition with immobilised ligand; 1 µM): 33%
Cc1nc(N2CC[C@@H](O)C2)ncc1-c1cc(C(F)(F)F)cc2[nH]ncc12  remaining binding (cell-free assay, competition with immobilised ligand; 1 µM): 100%
C=CC(=O)N1CCC(C(=O)NCC(=O)N2CCN(c3nc(-c4cnc(N)nc4C(F)F)nc(N4CCOCC4)n3)CC2)CC1  remaining binding (binding, competition with immobilised ligand; 1 µM): 82%
CNC(=O)[C@@H]1CC[C@@H](n2c(-c3ccc4cnccc4c3)nc3ccc(C(=O)NCc4cccc(C(N)=O)c4)cc32)C1  remaining binding (binding, competition with immobilised ligand; 1 µM): 100%
Cc1cnn2ncc(-c3ccnc(N(C)C)n3)c2c1  remaining binding (binding; 1 µM): 100%
CCC(=O)N[C@@H]1CC[C@H](C(=O)N(C)c2ccc(-c3nc4ccccc4o3)cc2)C1  remaining binding (cell-free assay, competition with immobilised ligand; 1 µM): 100%
CN(C)c1ncc(F)c(-c2cnn3ncccc23)n1  remaining binding (binding; 1 µM): 100%
FC(F)(F)Oc1cccc(-c2cnc3ccc(-c4ccncc4)nn23)c1  remaining binding (cell-free assay, competition with immobilised ligand; 5 µM): 85%
O=C(Nc1c[nH]nc1C(=O)NC1CCNCC1)c1cc(F)cc(F)c1  remaining binding (binding, competition with immobilised ligand; 1 µM): 90%
C[C@H]1CCN(c2nccc(-c3cnn4ncccc34)n2)C1  remaining binding (binding; 1 µM): 71%
CS(=O)(=O)NCC[C@H](NC(=O)c1cncc2c1cnn2-c1ccc(F)cc1)c1ccnc(S(C)(=O)=O)c1  remaining binding (cell-free assay, competition with immobilised ligand; 1 µM): 100%
O=C(c1ccc(Nc2ncc(Cl)c(-c3ccc(Cl)s3)n2)cc1)N1CCC(N2CCCC2)CC1  remaining binding (binding, competition with immobilised ligand; 1 µM): 58%
CN(C)c1nccc(-c2cnn3ncccc23)n1  remaining binding (binding; 1 µM): 96%
O=C(NS(=O)(=O)c1ccc(NCC2CCOCC2)c([N+](=O)[O-])c1)c1ccc(N2CCN(Cc3ccc(C(F)(F)F)cc3-c3ccc(Cl)cc3)CC2)cc1Oc1cnc2[nH]ccc2c1  remaining binding (cell-free assay, competition with immobilised ligand; 1 µM): 59%
c1cnn2ncc(-c3ccnc(N4CCC45COC5)n3)c2c1  remaining binding (binding; 1 µM): 82%
O=C(c1ccc(Nc2ncc(Cl)c(-c3cc4ccccc4s3)n2)cc1)N1CCC(N2CCCC2)CC1  remaining binding (binding, competition with immobilised ligand; 1 µM): 48%
CC(C)CC(=O)N1CCc2nc(-c3ccc(Br)cc3)nc(N(C)Cc3ccccc3)c2C1  remaining binding (cell-free assay, competition with immobilised ligand; 0.1 µM): 89%
CCN1CCN(Cc2ccc(C(=O)Nc3ccc(C)c(Oc4ccc5c(c4)CC(=O)N5)c3)cc2C(F)(F)F)CC1  remaining binding (binding, competition with immobilised ligand; 1 µM): 100%
O=C(NCc1ncc(C(F)(F)F)cc1Cl)c1ccc2c(c1)C1(CCS(=O)(=O)CC1)[C@@H](C1CC1)N2S(=O)(=O)c1ccc(F)cc1  remaining binding (cell-free assay, competition with immobilised ligand; 1 µM): 87%
N[C@@H]1CCN(c2nccc(-c3cnn4ncccc34)n2)C1  remaining binding (binding; 1 µM): 100%
COc1ccc2c(c1)O[C@@H](c1ccc(OC)c(OC)c1)C[C@H]2NC(=O)C1(c2ccc3c(c2)OC(F)(F)O3)CC1  remaining binding (cell-free assay, competition with immobilised ligand; 1 µM): 67%
C[C@@H]1CN(c2ccc3ncc(-c4ccc5[nH]nc(C6CC6)c5c4)n3n2)C[C@H](C)O1  remaining binding (binding, competition with immobilised ligand; 0.5 µM): 100%
